Source: ChEMBL document CHEMBL5247650, “New Dual Inhibitors of Bacterial Topoisomerases with Broad-Spectrum Antibacterial Activity and In Vivo Efficacy against Vancomycin-Intermediate Staphylococcus aureus” (J Med Chem, 2023)
pIC50: −log10 of the molar value. ≈ marks a conversion by molar mass, not a printed value. Each block holds one compound with its values, some of them ahead of it. Calls of active or inactive are those of the source. No cut-off for these calls is given here.

What was measured:
[1] = test system: Enterobacter cloacae; assay: Antibacterial activity against Enterobacter cloacae subsp. cloacae ATCC 13047 assessed as bacterial growth inhibition incubated for 18 hrs by microplate reader based analysis; format: functional
[2] = test system: Klebsiella pneumoniae; assay: Antibacterial activity against Klebsiella pneumoniae ATCC 10031 assessed as bacterial growth inhibition incubated for 18 hrs by microplate reader based analysis; format: functional
[3] = test system: Acinetobacter baumannii; assay: Antibacterial activity against Acinetobacter baumannii ATCC 17978 assessed as bacterial growth inhibition incubated for 18 hrs by microplate reader based analysis; format: functional
[4] = test system: Pseudomonas aeruginosa; assay: Antibacterial activity against Pseudomonas aeruginosa ATCC 27853 assessed as bacterial growth inhibition incubated for 18 hrs by microplate reader based analysis; format: functional
[5] = test system: Escherichia coli; assay: Antibacterial activity against Escherichia coli ATCC 25922 assessed as bacterial growth inhibition incubated for 18 hrs by microplate reader based analysis; format: functional
[6] = Thermodynamic solubility of compound in 100 mM PBS buffer at pH 7.4 incubated for 48 hrs under shaking condition by LC-MS/MS analysis; format: physicochemical; conditions: read-out: Therm_solubility
[7] = Inhibition of Escherichia coli DNA topoisomerase 4 relaxation
[8] = Plasma protein binding in CD-1 mouse assessed as unbound fraction at 5 uM incubated for 4 hrs by equilibrium dialysis method; format: ADME, cell-free
Outline: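 Equilibrium dialysis in pooled male CD-1 mouse plasma. Compound at 5 μM (0.5% DMSO), two replicates, 4 h at 37 °C, sampled at 0 min and 4 h. Buffer and plasma aliquots were matrix-matched, quenched with acetonitrile/methanol (2:1) containing internal standard, and analysed by LC–MS/MS. Caffeine, verapamil and nicardipine served as binding controls.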

[9] = test system: Acinetobacter baumannii; assay: Antibacterial activity against clinical isolate Acinetobacter baumannii assessed as bacterial growth inhibition at 32 ug/ml by CLSI based broth microdilution method relative to control; format: functional
[10] = test system: MCF7; assay: Cytotoxicity against human MCF7 cells assessed as reduction in cell growth upto 100 uM incubated for 72 hrs by MTS assay; format: toxicity, cell-based; conditions: mcf7, 72 h
[11] = test system: HepG2; assay: Cytotoxicity against human HepG2 cells assessed as reduction in cell growth upto 100 uM incubated for 72 hrs in absence of fetal bovine serum by MTS assay; format: toxicity, cell-based; conditions: hepg2, 72 h
[12] = Metabolic stability in human liver microsomes assessed as intrinsic clearance […] at 1 uM measured upto 60 mins by LC-MS/MS analysis; format: ADME, Microsome; conditions: 1 h
Outline: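 Pooled human liver microsomes at 0.5 mg/mL in 100 mM KPO4 pH 7.4, compound at 1 μM final. Started with 1 mM NADPH; sampled at 0, 5, 10, 20, 40 and 60 min. Quenched with cold acetonitrile plus internal standard; parent remaining measured by LC–MS/MS. Intrinsic clearance calculated by the Obach approach with literature scaling factors.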

[13] = molecular target: Sodium channel protein type 5 subunit alpha (Homo sapiens, UniProt Q14524); assay: Inhibition of Nav1.5 ion channel (unknown origin) expressed in CHO cells at 10 microM by patch-clamp method; format: cell-based
[14] = molecular target: T1, Voltage-gated inwardly rectifying potassium channel KCNH2 (Homo sapiens, UniProt Q12809); assay: Inhibition of hERG potassium ion channel expressed in CHO cells at 50 microM by patch-clamp method; format: toxicity, cell-based
[15] = Genotoxicity in CHO-K1 cells up to 50 uM incubated for 24 hrs in presence of rat liver S9 fraction by micronucleus test; format: toxicity, subcellular, Cricetulus griseus; conditions: chinese hamster, s9, 24 h
[16] = test system: HepG2; assay: Cytotoxicity against human HepG2 cells assessed as reduction in cell growth upto 100 uM incubated for 72 hrs by MTS assay; format: toxicity, cell-based; conditions: hepg2, 72 h
[17] = Genotoxicity in CHO-K1 cells upto 100 uM incubated for 24 hrs in absence of rat liver S9 fraction by micronucleus test; format: toxicity, cell-based, Cricetulus griseus; conditions: chinese hamster, cho-k1, 24 h
[18] = test system: HepG2; assay: Mitotoxicity in human HepG2 cells upto 1000 uM incubated for 24 hrs by glu/gal assay; format: toxicity, cell-based; conditions: hepg2, 24 h
[19] = molecular target: T1, Voltage-gated inwardly rectifying potassium channel KCNH2; assay: Inhibition of hERG channel expressed in HEK293 cells at -40 mV holding potential by whole-cell voltage clamp method; format: toxicity, cell-based
[20] = Hemolytic activity in human RBC assessed as hemolysis at 100 uM incubated for 45 mins under shaking condition by spectrophotometer analysis; format: toxicity, cell-based; conditions: erythrocyte
[21] = test system: MCF7; assay: Cytotoxicity against human MCF7 cells assessed as reduction in cell growth upto 100 uM incubated for 72 hrs in absence of fetal bovine serum by MTS assay; format: toxicity, cell-based; conditions: mcf7, 72 h
[22] = Inhibition of Pseudomonas aeruginosa topoisomerase 4 decatenation incubated for 30 mins in presence of ATP by ethidium bromide staining based analysis
[23] = molecular target: Topoisomerase IV (Staphylococcus aureus, UniProt P0C1S7+P0C1U9); assay: Inhibition of Staphylococcus aureus topoisomerase 4 decatenation incubated for 30 mins in presence of ATP by ethidium bromide staining based analysis; format: protein-complex assay
[24] = Inhibition of Acinetobacter baumannii topoisomerase 4 decatenation incubated for 30 mins in presence of ATP by ethidium bromide staining based analysis
[25] = test system: Enterococcus faecium; assay: Antibacterial activity against Enterococcus faecium ATCC 700221 assessed as bacterial growth inhibition incubated for 18 hrs by microplate reader based analysis; format: functional
[26] = test system: Enterococcus faecalis; assay: Antibacterial activity against Enterococcus faecalis ATCC 29212 assessed as bacterial growth inhibition incubated for 18 hrs by microplate reader based analysis; format: functional
[27] = molecular target: DNA gyrase (Escherichia coli, UniProt P0AES4+P0AES6); assay: Inhibition of Escherichia coli DNA gyrase supercoiling; format: protein-complex assay
Outline: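 E. coli gyrase supercoiling measured in a high-throughput plate assay from a commercial kit. Seven inhibitor concentrations; IC50 fitted from the curve, mean of three independent experiments.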

[28] = test system: Acinetobacter baumannii; assay: Antibacterial activity against clinical isolate Acinetobacter baumannii assessed as bacterial growth inhibition at 4 ug/ml by CLSI based broth microdilution method relative to control; format: functional, organism-based; conditions: dose 4.0 µg/ml
Outline: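 Hungarian clinical isolates and control strains were tested by the same CLSI broth microdilution procedure (MHBII, OD600 read-out after 18 h at 37 °C), run in 384-well plates.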

[29] = test system: Acinetobacter baumannii; assay: Antibacterial activity against multi-drug resistant Acinetobacter baumannii assessed as bacterial growth inhibition at 8 ug/ml by CLSI based broth microdilution method relative to control; format: functional; parameters: scale not given: the % may be the effect or the level left; conditions: dose 8 µg/ml
Outline: (§1)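 Panel of 100 A. baumannii strains of diverse geographic origin, 50 MDR and 50 non-MDR. Tested at a contract lab by broth microdilution following CLSI guidelines. Read-out is the percentage of strains inhibited at each concentration.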

[30] = test system: Acinetobacter baumannii; assay: Antibacterial activity against multi-drug resistant Acinetobacter baumannii assessed as bacterial growth inhibition by CLSI based broth microdilution method; format: functional
[31] = test system: Acinetobacter baumannii; assay: Antibacterial activity against non multi-drug resistant Acinetobacter baumannii assessed as bacterial growth inhibition at 8 ug/ml by CLSI based broth microdilution method relative to control; format: functional; parameters: scale not given: the % may be the effect or the level left; conditions: dose 8 µg/ml; outline: as §1
[32] = test system: Staphylococcus aureus; assay: Antibacterial activity against Methicillin-resistant Staphylococcus aureus ATCC 43300 assessed as bacterial growth inhibition incubated for 18 hrs by microplate reader based analysis; format: functional
Outline: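 Cation-adjusted Mueller Hinton broth II; strains grown overnight on agar then broth at 37 °C. Two-fold 12-step serial dilutions from DMSO stocks (final DMSO at most 0.64%), 5 × 10^4 cells per well, three parallel replicates, 37 °C with 150 rpm shaking for 18 h.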

[33] = test system: Staphylococcus aureus; assay: Antibacterial activity against Staphylococcus aureus ATCC 29213 assessed as bacterial growth inhibition incubated for 18 hrs by microplate reader based analysis; format: functional
[34] = test system: Staphylococcus aureus; assay: Antibacterial activity against Vancomycin-intermediate Staphylococcus aureus ATCC 700699 assessed as bacterial growth inhibition incubated for 18 hrs by microplate reader based analysis; format: functional

T1 sequence (Q12809 whole entry): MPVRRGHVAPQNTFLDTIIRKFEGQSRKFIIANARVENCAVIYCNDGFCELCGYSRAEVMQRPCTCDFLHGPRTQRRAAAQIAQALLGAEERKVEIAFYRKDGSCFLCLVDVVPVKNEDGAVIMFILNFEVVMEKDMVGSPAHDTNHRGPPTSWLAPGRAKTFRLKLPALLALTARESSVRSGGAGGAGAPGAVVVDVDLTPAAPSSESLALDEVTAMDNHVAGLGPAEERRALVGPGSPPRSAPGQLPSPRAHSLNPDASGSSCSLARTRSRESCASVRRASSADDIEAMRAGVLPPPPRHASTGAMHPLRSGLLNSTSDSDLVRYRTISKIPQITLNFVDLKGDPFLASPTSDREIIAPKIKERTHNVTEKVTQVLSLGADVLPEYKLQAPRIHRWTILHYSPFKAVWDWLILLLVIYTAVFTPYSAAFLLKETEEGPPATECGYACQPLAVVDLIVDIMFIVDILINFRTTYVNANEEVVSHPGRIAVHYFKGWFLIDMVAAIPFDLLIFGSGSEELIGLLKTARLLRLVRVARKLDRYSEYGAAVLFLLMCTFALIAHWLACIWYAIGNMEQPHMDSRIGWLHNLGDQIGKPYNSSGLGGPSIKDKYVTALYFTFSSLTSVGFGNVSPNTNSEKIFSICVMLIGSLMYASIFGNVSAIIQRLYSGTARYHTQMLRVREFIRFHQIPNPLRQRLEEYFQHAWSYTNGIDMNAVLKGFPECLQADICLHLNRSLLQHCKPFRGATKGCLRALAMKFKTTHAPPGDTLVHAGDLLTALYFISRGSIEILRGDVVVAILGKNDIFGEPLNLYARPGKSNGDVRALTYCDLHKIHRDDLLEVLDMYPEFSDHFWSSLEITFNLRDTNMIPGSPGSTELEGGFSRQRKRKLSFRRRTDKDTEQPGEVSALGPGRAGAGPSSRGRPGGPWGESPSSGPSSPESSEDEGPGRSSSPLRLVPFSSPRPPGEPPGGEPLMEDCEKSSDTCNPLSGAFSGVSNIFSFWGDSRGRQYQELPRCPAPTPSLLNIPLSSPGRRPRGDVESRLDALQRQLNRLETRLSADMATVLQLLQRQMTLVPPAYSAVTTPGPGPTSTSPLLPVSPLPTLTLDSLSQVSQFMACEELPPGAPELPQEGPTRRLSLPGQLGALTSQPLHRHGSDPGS
Sodium channel protein type 5 subunit alpha, sequence (Q14524 whole entry): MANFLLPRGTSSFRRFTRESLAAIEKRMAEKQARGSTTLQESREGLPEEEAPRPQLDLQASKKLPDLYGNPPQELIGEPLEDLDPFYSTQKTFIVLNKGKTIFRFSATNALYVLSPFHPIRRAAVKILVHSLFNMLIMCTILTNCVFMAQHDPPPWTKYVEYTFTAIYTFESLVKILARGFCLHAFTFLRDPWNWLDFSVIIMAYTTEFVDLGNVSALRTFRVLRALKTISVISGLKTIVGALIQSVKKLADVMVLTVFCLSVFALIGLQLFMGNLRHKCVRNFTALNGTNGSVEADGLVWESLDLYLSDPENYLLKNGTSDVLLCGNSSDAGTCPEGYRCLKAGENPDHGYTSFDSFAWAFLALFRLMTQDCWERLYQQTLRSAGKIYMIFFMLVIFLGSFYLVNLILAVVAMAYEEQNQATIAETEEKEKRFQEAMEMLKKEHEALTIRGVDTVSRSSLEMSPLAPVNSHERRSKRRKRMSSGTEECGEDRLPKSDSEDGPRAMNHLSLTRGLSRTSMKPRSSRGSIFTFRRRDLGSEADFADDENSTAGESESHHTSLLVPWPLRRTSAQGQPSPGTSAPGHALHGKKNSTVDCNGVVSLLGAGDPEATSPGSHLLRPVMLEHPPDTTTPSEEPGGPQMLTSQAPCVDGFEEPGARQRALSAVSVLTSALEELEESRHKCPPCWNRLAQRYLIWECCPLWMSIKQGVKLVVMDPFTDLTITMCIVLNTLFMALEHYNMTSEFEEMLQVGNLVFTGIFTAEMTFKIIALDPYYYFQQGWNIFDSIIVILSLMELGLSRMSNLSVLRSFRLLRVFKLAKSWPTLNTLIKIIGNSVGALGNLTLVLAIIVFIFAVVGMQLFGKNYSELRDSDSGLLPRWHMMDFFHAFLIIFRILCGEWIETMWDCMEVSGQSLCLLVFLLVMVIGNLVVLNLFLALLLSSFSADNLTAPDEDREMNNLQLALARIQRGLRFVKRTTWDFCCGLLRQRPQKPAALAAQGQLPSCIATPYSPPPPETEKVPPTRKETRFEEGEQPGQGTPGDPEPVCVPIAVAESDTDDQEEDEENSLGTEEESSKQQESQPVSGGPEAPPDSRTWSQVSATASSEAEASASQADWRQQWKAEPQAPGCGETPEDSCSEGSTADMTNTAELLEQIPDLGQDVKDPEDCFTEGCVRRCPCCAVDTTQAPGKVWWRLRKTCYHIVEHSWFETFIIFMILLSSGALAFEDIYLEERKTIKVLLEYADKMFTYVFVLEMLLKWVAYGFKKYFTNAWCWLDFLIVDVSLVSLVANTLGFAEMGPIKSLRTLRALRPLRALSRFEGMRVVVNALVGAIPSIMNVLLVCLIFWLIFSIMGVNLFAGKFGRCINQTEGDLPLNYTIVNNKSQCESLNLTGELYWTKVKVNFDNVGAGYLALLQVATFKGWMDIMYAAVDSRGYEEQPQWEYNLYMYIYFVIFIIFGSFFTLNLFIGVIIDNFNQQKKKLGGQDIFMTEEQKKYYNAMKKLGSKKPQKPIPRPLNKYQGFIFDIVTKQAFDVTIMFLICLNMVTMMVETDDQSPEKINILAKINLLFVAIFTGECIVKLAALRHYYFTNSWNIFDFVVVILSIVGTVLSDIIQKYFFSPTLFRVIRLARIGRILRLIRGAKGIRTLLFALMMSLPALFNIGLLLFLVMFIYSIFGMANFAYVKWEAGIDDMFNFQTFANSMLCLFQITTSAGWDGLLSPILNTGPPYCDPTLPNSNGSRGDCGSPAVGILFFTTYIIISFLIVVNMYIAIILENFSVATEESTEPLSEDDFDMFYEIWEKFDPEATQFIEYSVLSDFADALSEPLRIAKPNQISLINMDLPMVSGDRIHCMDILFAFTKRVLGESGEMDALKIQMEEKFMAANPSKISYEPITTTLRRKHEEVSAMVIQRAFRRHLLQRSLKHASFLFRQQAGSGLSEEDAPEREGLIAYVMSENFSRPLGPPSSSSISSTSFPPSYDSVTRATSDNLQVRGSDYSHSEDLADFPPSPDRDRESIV

Compound: Cc1[nH]c(C(=O)Nc2nc3c(N4CCNCC4)cc(C(=O)O)cc3s2)c(Cl)c1Cl
Activity [1]: inactive
Activity [2]: inactive
Activity [3]: inactive
Activity [4]: inactive
Activity [5]: inactive

Compound: Cc1[nH]c(C(=O)Nc2nc3c(N4[C@@H]5CC[C@H]4COC5)cc(C(=O)O)cc3s2)c(Cl)c1Cl
solubility thermodynamic at 48 h [6]: 0.26 µM (≈ 0.125 µg/mL)
pIC50 [7]: 6.85

fraction unbound at 4 h, 5 µM [8]: 0.011
Compound: Cc1[nH]c(C(=O)Nc2nc3c(N4CCOC[C@H]4C)cc(C(=O)O)cc3s2)c(Cl)c1Cl

Compound: C[C@H]1c2cccc(O)c2C(=O)C2=C(O)[C@]3(O)C(=O)C(C(N)=O)=C(O)[C@@H](N(C)C)[C@@H]3[C@@H](O)[C@@H]21 [DOXYCYCLINE]
inhibition at 32 µg/mL [9]: 100%

pIC50 [7]: > 7.00
Compound: Cc1[nH]c(C(=O)Nc2nc3c(N4CCCC4)cc(C(=O)O)cc3s2)c(Cl)c1Cl

pIC50 [7]: > 7.00
Compound: Cc1[nH]c(C(=O)Nc2nc3c(N4CC[C@H](N)C4)cc(C(=O)O)cc3s2)c(Cl)c1Cl
Activity [1]: inactive
Activity [3]: inactive
Activity [4]: inactive
Activity [5]: inactive

pIC50 [7]: 6.92
Compound: Cc1[nH]c(C(=O)Nc2nc3c(N4CC[C@H](N(C)C)C4)cc(C(=O)O)cc3s2)c(Cl)c1Cl
Activity [1]: inactive
Activity [2]: inactive
Activity [3]: inactive
Activity [4]: inactive
Activity [5]: inactive

Compound: Cc1[nH]c(C(=O)Nc2nc3c(N4CCOCC4)cc(C(=O)O)cc3s2)c(Cl)c1Cl
Activity [10]: Non-Toxic
Activity [11]: Non-Toxic
CLint [12]: 13 µL/min
inhibition (INH) [13]: Not Active
inhibition (INH) [14]: Not Active
Activity [15]: Non-Toxic
Activity [16]: Non-Toxic
Activity [17]: Non-Toxic
Activity [18]: Non-Toxic
inhibition (INH) [19]: Not Active
Activity [20]: Non-Toxic
Activity [21]: Non-Toxic

pIC50 [22]: 5.08
pIC50 [23]: 4.88
pIC50 [24]: 5.02
Compound: CO[C@@H]1[C@@H](OC(N)=O)[C@@H](O)[C@H](Oc2ccc3c(O)c(NC(=O)c4ccc(O)c(CC=C(C)C)c4)c(=O)oc3c2C)OC1(C)C [NOVOBIOCIN]

MIC [25]: < 0.0312 µg/mL
MIC [26]: < 0.0312 µg/mL
Compound: COCCCNc1cc(C(=O)O)cc2sc(NC(=O)c3[nH]c(C)c(Cl)c3Cl)nc12.N

Compound: Cc1[nH]c(C(=O)Nc2nc3c(N4CCOC[C@@H]4C)cc(C(=O)O)cc3s2)c(Cl)c1Cl
pIC50 [27]: 7.77

Compound: COLISTIN
inhibition [28]: Active

pIC50 [7]: > 7.00
Compound: Cc1[nH]c(C(=O)Nc2nc3c(N4CCC(=S)CC4)cc(C(=O)O)cc3s2)c(Cl)c1Cl

pIC50 [7]: 6.92
Compound: Cc1[nH]c(C(=O)Nc2nc3c(CN4CCOCC4)cc(C(=O)O)cc3s2)c(Cl)c1Cl
Activity [1]: inactive
Activity [2]: inactive
Activity [3]: inactive
Activity [4]: inactive
Activity [5]: inactive

pIC50 [7]: 6.92
Compound: Cc1[nH]c(C(=O)Nc2nc3c(N4CCOC4=O)cc(C(=O)O)cc3s2)c(Cl)c1Cl

Compound: Cc1[nH]c(C(=O)Nc2nc3c(N4CCC(O)CC4)cc(C(=O)O)cc3s2)c(Cl)c1Cl
Activity [1]: inactive
Activity [3]: inactive
Activity [4]: inactive
Activity [5]: inactive

Compound: CN(C)c1cc(NC(=O)CNC(C)(C)C)c(O)c2c1C[C@H]1C[C@H]3[C@H](N(C)C)C(O)=C(C(N)=O)C(=O)[C@@]3(O)C(O)=C1C2=O [TIGECYCLINE]
Activity [29]: 100%
MIC [30]: > 16 µg/mL
Activity [31]: 100%

Compound: Cc1[nH]c(C(=O)Nc2nc3c(N4CCOCC4)cc(C(=O)O)cc3s2)cc1Cl
Activity [25]: Active
Activity [32]: Active
Activity [26]: Active
Activity [33]: Active
Activity [34]: Active

MIC [1]: 16 µg/mL (≈ 33.2 µM)
Compound: Cc1[nH]c(C(=O)Nc2nc3c(N4C[C@H]5CC[C@@H](C4)O5)cc(C(=O)O)cc3s2)c(Cl)c1Cl
